Calls of active or inactive are those of the source. The calls are words filed in the database; no cut-off is given here.
Assays:
[1] = system: MDA-MB-231; assay: Cytotoxicity against human MDA-MB-231 cells after 48 hrs by sulforhodamine B assay; format: functional; conditions: MDA-MB-231, 48 h; for CC50: read-out: LC50 (the source's name)
How it was run: (§1)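 Cells seeded at 5×10^3 per well in RPMI and allowed to attach for 18 h in drug-free medium. Samples were added in 3:7 DMSO/H2O, with highest concentration 100 µM, and exposed for 48 h. Cells were fixed with cold TCA at 4 °C for 60 min, stained with 0.4% SRB and solubilized in Tris. OD was read at 490 nm. GI50, TGI and LC50 came from automated analysis following the NCI protocol.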

[2] = target: T1, Catenin beta-1 (Homo sapiens) (UniProt P35222); assay: Inhibition of beta-catenin expressed in human SW480 cells by luciferase reporter gene assay
T1 sequence (whole entry): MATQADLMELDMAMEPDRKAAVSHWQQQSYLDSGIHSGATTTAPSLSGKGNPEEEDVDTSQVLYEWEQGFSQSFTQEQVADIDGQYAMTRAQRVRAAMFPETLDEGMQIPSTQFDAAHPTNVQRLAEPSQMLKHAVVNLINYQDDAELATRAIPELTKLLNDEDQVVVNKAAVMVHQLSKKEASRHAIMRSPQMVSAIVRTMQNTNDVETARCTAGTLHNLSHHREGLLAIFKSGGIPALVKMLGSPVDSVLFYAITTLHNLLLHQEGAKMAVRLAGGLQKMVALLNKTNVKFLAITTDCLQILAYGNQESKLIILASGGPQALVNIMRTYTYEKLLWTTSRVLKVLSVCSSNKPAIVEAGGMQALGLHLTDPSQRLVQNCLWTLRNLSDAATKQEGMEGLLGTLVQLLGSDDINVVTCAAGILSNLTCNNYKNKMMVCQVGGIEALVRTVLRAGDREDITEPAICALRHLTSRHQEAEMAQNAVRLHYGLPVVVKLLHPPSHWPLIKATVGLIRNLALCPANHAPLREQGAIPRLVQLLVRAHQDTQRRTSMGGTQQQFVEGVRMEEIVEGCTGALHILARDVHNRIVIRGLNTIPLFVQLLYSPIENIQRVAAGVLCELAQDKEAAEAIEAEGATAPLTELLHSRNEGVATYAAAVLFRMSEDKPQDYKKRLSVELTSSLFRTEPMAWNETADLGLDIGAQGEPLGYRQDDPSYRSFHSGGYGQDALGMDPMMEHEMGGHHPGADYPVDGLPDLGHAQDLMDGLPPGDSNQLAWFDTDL

[3] = system: HT-29; assay: Cytotoxicity against human HT-29 cells after 48 hrs by sulforhodamine B assay; format: functional; conditions: HT-29, 48 h; how it was run: as §1
[4] = system: A549; assay: Cytotoxicity against human A549 cells after 48 hrs by sulforhodamine B assay; format: functional; conditions: A549, 48 h; for CC50: read-out: LC50 (the source's name); how it was run: as §1
[5] = target: Hypoxia-inducible factor 1-alpha (Homo sapiens) (UniProt Q16665); assay: Inhibition of HIF1alpha expressed in human HeLa cells at 10 ug/mL by HIF1-luciferase reporter gene assay relative to control; format: cell-based
How it was run: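 HIF1-luc stably transfected HeLa cells were plated at 20,000 cells/well and set for 24 h. They were pretreated 30 min with 1% DMSO vehicle or compound (10, 2, 0.4, 0.08, 0.016 µg/mL), then given 50 µM deferoxamine as hypoxia mimetic for 24 h. Survival was measured by calcein-AM fluorescence (0.1 µM, 30 min, 37 °C), followed by luciferase luminescence. Reported as % of control.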

[6] = target: Epidermal growth factor receptor (Homo sapiens) (UniProt P00533); assay: Inhibition of EGFR expressed in human HeLa cells at 10 ug/mL by AP1-luciferase reporter gene assay relative to control; format: cell-based
How it was run: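 AP1-luc stably transfected HeLa cells were grown in DMEM/10% FBS at 20,000 cells/well and set for 24 h. They were treated with 1% DMSO vehicle or compound (10, 2, 0.4, 0.08, 0.016 µg/mL) before stimulation with EGF at 25 ng/mL. Control inhibitor was AG-1478 at 20 µM. Survival was checked by calcein-AM (0.1 µM, 30 min, 37 °C), then luciferase read by luminescence. Values are % of control.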

[7] = system: HeLa; assay: Inhibition of mitosis in human HeLa cells assessed as G2 checkpoint inhibition by ELISA; format: functional, cell-based
How it was run: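 ELISA immunoassay in HeLa cells. Paclitaxel and vinblastine (each 1 µg/mL) were control inhibitors. Five fixed concentrations were tested (10, 2, 0.4, 0.08, 0.016 µg/mL). Inhibition and survival are given as % of controls.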

[8] = system: MDA-MB-231; assay: Inhibition of histone deacetylase expressed in human MDA-MB-231 cells; format: cell-based
How it was run: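 Cell extracts from MDA-MB-231 breast carcinoma served as enzyme source. Trichostatin A at 250 nM was the reference inhibitor. Test concentrations were 10, 2, 0.4, 0.08 and 0.016 µg/mL. Data are % inhibition relative to controls.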

Hypoxia-inducible factor 1-alpha (Homo sapiens), sequence (Q16665 whole entry, looked up): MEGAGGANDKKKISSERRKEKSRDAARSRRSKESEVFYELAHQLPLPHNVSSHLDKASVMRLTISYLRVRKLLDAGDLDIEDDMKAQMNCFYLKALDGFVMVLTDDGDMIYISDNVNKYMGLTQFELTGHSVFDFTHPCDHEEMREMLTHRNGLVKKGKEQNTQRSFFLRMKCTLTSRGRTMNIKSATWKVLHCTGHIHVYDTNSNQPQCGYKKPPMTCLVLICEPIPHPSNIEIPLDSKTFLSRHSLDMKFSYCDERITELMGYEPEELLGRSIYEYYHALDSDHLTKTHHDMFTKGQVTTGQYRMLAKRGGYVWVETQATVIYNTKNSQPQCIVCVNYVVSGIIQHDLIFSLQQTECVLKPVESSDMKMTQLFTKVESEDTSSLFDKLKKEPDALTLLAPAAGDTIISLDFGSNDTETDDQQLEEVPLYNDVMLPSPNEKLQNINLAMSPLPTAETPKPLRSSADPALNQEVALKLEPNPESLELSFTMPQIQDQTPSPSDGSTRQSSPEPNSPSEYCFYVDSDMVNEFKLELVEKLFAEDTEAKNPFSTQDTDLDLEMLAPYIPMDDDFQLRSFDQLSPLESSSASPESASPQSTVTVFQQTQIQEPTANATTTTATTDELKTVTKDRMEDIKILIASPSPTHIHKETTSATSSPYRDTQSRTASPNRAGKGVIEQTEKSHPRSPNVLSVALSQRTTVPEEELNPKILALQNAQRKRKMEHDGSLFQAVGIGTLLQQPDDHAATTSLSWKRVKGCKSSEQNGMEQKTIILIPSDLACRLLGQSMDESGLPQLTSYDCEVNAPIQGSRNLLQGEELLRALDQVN
Epidermal growth factor receptor (Homo sapiens), sequence (P00533 whole entry): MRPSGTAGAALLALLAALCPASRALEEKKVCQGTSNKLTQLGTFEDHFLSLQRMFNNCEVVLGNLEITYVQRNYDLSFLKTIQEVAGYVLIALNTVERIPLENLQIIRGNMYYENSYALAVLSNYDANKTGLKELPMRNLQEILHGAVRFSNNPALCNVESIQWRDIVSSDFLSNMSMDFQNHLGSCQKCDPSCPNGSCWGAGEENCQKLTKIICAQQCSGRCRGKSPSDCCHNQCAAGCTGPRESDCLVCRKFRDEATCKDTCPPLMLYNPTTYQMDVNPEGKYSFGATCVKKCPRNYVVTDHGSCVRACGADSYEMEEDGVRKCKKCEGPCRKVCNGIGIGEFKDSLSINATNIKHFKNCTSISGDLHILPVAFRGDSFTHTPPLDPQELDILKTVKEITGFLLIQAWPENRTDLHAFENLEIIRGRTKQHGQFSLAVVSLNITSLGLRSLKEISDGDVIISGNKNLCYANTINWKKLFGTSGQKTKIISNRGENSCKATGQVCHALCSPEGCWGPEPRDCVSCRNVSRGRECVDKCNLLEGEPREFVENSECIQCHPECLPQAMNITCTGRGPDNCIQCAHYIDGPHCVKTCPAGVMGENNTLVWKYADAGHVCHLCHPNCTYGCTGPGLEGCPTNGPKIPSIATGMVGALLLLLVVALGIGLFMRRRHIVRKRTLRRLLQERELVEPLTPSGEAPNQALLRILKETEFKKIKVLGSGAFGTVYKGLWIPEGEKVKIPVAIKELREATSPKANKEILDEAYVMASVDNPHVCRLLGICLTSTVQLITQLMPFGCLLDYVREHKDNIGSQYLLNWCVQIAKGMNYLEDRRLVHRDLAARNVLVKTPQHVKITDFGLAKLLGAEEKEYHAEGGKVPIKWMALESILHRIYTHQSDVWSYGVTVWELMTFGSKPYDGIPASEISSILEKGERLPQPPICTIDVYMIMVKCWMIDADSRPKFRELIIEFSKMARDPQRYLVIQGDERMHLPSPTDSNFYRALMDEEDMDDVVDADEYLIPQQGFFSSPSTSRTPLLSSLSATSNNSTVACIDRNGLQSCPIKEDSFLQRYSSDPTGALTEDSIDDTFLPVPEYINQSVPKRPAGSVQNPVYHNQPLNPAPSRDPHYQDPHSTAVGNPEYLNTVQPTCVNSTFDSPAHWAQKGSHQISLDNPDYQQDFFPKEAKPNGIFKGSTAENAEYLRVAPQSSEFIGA

Row | SMILES | GI50 [1] | TGI [1] | CC50 [1] | Activity [2] | GI50 [3] | LC50 (concentration killing 50% of cells) [3] | TGI [3] | GI50 [4] | TGI [4] | CC50 [4] | inhibition [5] | inhibition [6] | Activity [7] | Activity [8]
1 | COC(=O)[C@@H]1C[C@]2(CC=C(C)C)c3ccccc3N3C(=N)[C@@H](Cc4ccccc4)N1[C@@H]32 | 9.39 µM | 24.1 µM | 24.1 µM | inactive | > 100 µM | > 100 µM | > 100 µM | 12 µM | 24.1 µM | 24.1 µM | 61% | 0% | inactive | inactive
2 | COC(=O)[C@@H]1C[C@@]2(CC=C(C)C)c3ccccc3N3C(=N)[C@H](Cc4ccccc4)N1[C@H]32 | > 100 µM | > 100 µM | > 100 µM | inactive | 20.2 µM | 24.1 µM | 24.1 µM | 22.1 µM | 24.1 µM | 24.1 µM | 78% | 20% | inactive | inactive
3 | COC(=O)[C@@H]1C[C@H]2c3ccccc3N3C(=N)C(C)(C)N1[C@@H]23 |  |  |  | inactive |  |  |  |  |  |  |  |  | inactive | inactive
4 | COC(=O)[C@@H]1C[C@@]2(CC=C(C)C)c3ccccc3N3C(=N)[C@H](C(C)(C)C)N1[C@H]32 | 15.2 µM | 26.2 µM | 26.2 µM | inactive | > 100 µM | > 100 µM | > 100 µM | > 100 µM | > 100 µM | > 100 µM | 83% | 0% | inactive | inactive
5 | COC(=O)[C@@H]1C[C@@]2(CC=C(C)C)c3ccccc3N3C(=N)C(C)(C)N1[C@H]32 | 11 µM | 28.3 µM | 28.3 µM | inactive | 4.24 µM | 28.3 µM | 28.3 µM | 5.66 µM | 28.3 µM | 28.3 µM | 73% | 0% | inactive | inactive
6 | COC(=O)[C@@H]1C[C@@]2(Br)c3cc(Br)ccc3N3C(=N)C(C)(C)N1[C@H]32 | > 100 µM | > 100 µM | > 100 µM | inactive | > 100 µM | > 100 µM | > 100 µM | > 100 µM | > 100 µM | > 100 µM | 55% | 45% | inactive | inactive
7 | C=CC[C@@]12C[C@@H](C(=O)OC)N3[C@@H]1N(C(=N)C31CCCCC1)c1ccccc12 | 23.5 µM | 24.6 µM | 25.7 µM | inactive | 22.4 µM | 25.2 µM | 23.5 µM | 23.3 µM | 24.1 µM | 25.2 µM |  | 52% | inactive | inactive
8 | COC(=O)[C@@H]1C[C@@]2(Br)c3cc(Br)ccc3N3C(=N)[C@H](C(C)(C)C)N1[C@H]32 | > 100 µM | > 100 µM | > 100 µM | inactive | > 100 µM | > 100 µM | > 100 µM | > 100 µM | > 100 µM | > 100 µM | 73% | 0% | inactive | inactive
9 | COC(=O)[C@@H]1C[C@@]2(Br)c3ccccc3N3C(=N)[C@H](C(C)(C)C)N1[C@H]32 | 17.6 µM | 25.5 µM | 25.5 µM | inactive | > 100 µM | > 100 µM | > 100 µM | > 100 µM | > 100 µM | > 100 µM | 70% | 0% | inactive | inactive
10 | COC(=O)[C@@H]1C[C@H]2c3ccccc3N3C(=N)C4(CCCCC4)N1[C@@H]23 |  |  |  | inactive | 9.23 µM | 9.23 µM | 9.23 µM | 9.23 µM | 9.23 µM | 9.23 µM |  |  | inactive | inactive
11 | COC(=O)[C@@H]1C[C@@]2(CC=C(C)C)c3ccccc3N3C(=N)[C@H](c4ccccc4)N1[C@H]32 | > 100 µM | > 100 µM | > 100 µM | inactive | > 100 µM | > 100 µM | > 100 µM | > 100 µM | > 100 µM | > 100 µM | 78% | 13% | inactive | inactive
12 | COC(=O)[C@@H]1C[C@@]2(Br)c3cc(Br)ccc3N3C(=N)C4(CCCCC4)N1[C@H]32 | 6.21 µM | 8.49 µM | > 100 µM | inactive | 7.45 µM | 14.1 µM | 9.31 µM | 7.24 µM | 10.8 µM | 16.1 µM |  | 83% | inactive | inactive
